Consider 1 compound from publication PMC12393906 (Molecular Therapy, 2025).

In series [1] the test system is mouse platelets. The experiment in a line: Flow cytometry of P-selectin exposure and αIIbβ3 integrin activation. It is filed as cell-based. In a few lines: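 Washed mouse platelets (2 × 10^8/mL in HEPES-Tyrode; C57BL/6 or Ero1α/β-null) were pretreated 20 min at 37°C with 0.1% DMSO vehicle or test compound. Agonist was added for 5 min at 37°C. Cells were stained 15 min with labelled anti-P-selectin or JON/A (activated αIIbβ3) and read by flow cytometry as geometric mean fluorescence intensity.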
(A flow cytometer gives signals particle by particle.)

Series [2] relates to mouse platelets. The experiment in a line: Platelet aggregation assay and ATP secretion. In kind it is cell-based. In a few lines:
(§1)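 Washed mouse platelets (WT control, C57BL/6 or Ero1α/β-null) were pretreated 20 min at 37°C with 0.1% DMSO vehicle or test compound. After agonist addition, aggregation and ATP secretion were recorded together in a lumi-aggregometer at 37°C with stirring at 1,000 rpm.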

Series [3] has as its system mouse platelets. The experiment in a line: Analysis of cell viability. It is filed as cell-based. The note with it: 5 μM; incubation 20 minutes to 24 hours. In a few lines:
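Platelets were isolated from ACD blood of C57BL/6, WT control or Ero1α/β CKO mice (8–12 weeks) and washed in HEPES-Tyrode buffer at 2 × 10^8 cells/mL. They were incubated at 37°C with vehicle (0.1% DMSO) or test compound for various times. Cells were then labelled with FITC-annexin V for 20 min and read by flow cytometry.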

In the next series the test system is pancreatic islet cells. Kind of series: Glucose-stimulated insulin secretion and insulin content. In kind it is cell-based, mouse. The note with it: 1 or 5 μM; high glucose (16.7 mM). Summed up:
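Islets were isolated by bile-duct perfusion of type V collagenase (0.45 mg/mL), handpicked and cultured overnight in RPMI/10% FCS. They were exposed 3 h in KRBH (pH 7.4) to 2.8 mM or 16.7 mM glucose, ± vehicle (0.1% DMSO) or 1 or 5 μM test compound. Ten islets per group then had 1 h in low glucose, then 1 h at 37°C under the same conditions, in technical duplicates. Supernatant insulin and acid-ethanol-extracted content were measured by ELISA.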

The test system of a further series is Ero1α/β-null platelets. The experiment in a line: Platelet aggregation and ATP secretion in knockout platelets. In kind it is cell-based, mouse. Summed up: as §1
The test system of series [4] is mouse platelets. Kind of series: CCL5/RANTES in platelet releasates. In kind it is cell-based. Summed up:
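Washed mouse platelets (5 × 10^8 cells/mL) were pretreated 20 min at 37°C with 0.1% DMSO vehicle or test compound. They were then stimulated 10 min with 0.01 U/mL thrombin or 0.05 μg/mL CRP. CCL5/RANTES in the collected supernatant was quantified by ELISA.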

Another series has as its system C57BL/6 mice. The experiment in a line: Ex vivo platelet activation after intravenous injection. In kind it is in vivo, mouse. Particulars: iv 0.3 μg/g BW; blood collected 10 min later. In a few lines: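 C57BL/6 mice (8–12 weeks, both sexes) received iv vehicle (1% DMSO in saline) or test compound at 0.3 μg/g BW. Blood was drawn 10 min later and washed platelets were isolated. Platelets were stimulated with agonist for 5 min at 37°C and stained 15 min for P-selectin and activated αIIbβ3 (JON/A). Flow cytometry read-out was geometric mean fluorescence intensity.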

[5] abbreviates: 1 or 2.5 μM, 0.015 U/mL thrombin or 0.05 μg/mL CRP.

Take `O=C(O)c1cc(N2N=C(C(F)(F)F)/C(=C/c3ccc(-c4ccccc4)o3)C2=O)ccc1Cl` [EN460]: the “P-selectin exposure and αIIbβ3 integrin activation” value is on record as “inhibited” in the series with mouse platelets [1] (1-5 µM, low agonist: 0.01 U/mL thrombin, 0.025 μg/mL CRP, 0.5 μM U46619, 0.5 μM A23187, concentration-dependent) and “still observed” in the series with mouse platelets [1] (2.5 or 5 μM, high agonist: thrombin 0.1 U/mL or CRP 0.2 μg/mL, weaker effect). Besides, in the series with mouse platelets [1] (M6766 5 μM, EN460 2.5 or 5 μM, no agonist), the “P-selectin exposure and αIIbβ3 integrin activation in resting platelets” value was “appeared to enhance both events”. Besides, the ATP secretion result is reported as “without affecting ATP secretion” in the series on mouse platelets [2] (1 μM, 0.5 µM U46619); “had no effect on ATP secretion” in the series with mouse platelets [2] (setting [5]); “not ATP secretion” in the series on Ero1α/β-null platelets (2.5 μM, 0.015 U/mL thrombin). Besides, the platelet aggregation result with mouse platelets [2] (1 μM, 0.5 µM U46619) is given as “completely inhibited U46619-induced platelet aggregation”; with mouse platelets [2] (setting [5]), “significantly inhibited aggregation”. The “platelet aggregation and ATP secretion” value is “abolished both responses” in the series on mouse platelets [2] (5 μM, 0.5 µM U46619); “markedly inhibited platelet aggregation and ATP secretion” in the series on mouse platelets [2] (5 μM, 0.015 U/mL thrombin or 0.05 μg/mL CRP); “also inhibited platelet aggregation and ATP secretion” with mouse platelets [2] (1-5 µM, 0.5 µM A23187); “significantly inhibited both responses” with mouse platelets [2] (1-5 µM, high concentration of thrombin (0.1 U/ml)); “significantly inhibited both responses” in the series with mouse platelets [2] (2.5 or 5 μM, high concentration of CRP (0.2 µg/ml)). In addition, in the series with mouse platelets [3], the “annexin V binding (platelet viability)” value is given as “markedly increased annexin V binding within 20 min”. The “insulin secretion or content” value in the series with pancreatic islet cells is given as “did not reduce insulin secretion or content”. Moreover, the thrombin-induced aggregation entry in the series on Ero1α/β-null platelets (2.5 μM, 0.015 U/mL thrombin) is “markedly inhibited thrombin-induced aggregation”. For the same compound, in the series on Ero1α/β-null platelets (5 μM, 0.015 U/ml thrombin), the “thrombin-stimulated aggregation and ATP secretion” value was “significantly inhibited both responses”. In the series with mouse platelets [4] (5 μM), the “CCL5 secretion in resting and activated platelets” value is reported as “appeared to increase CCL5 secretion”. Besides, the “CCL5 secretion from activated platelets” value with mouse platelets [4] (various concentrations (1-5 μM), thrombin) was “inhibits CCL5 secretion”. The “P-selectin exposure and αIIbβ3 integrin activation following thrombin stimulation (ex vivo)” value in the series with C57BL/6 mice is reported as “moderate but significant reduction”.
